Results: ChEMBL document CHEMBL5058577, “EUbOPEN Chemogenomics Library 2 (Multiplex)” (2022)

Tested on: HEK-293T
Assay: Multiplex assay against HEK293T
Format: toxicity, cell-based
Details: human
In short: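 Four dyes were applied at seeding to live cells: Hoechst33342, BioTracker Green Microtubule Cytoskeleton Dye, MitoTracker Red and Annexin V Alexa Fluor 680. Imaging after compound addition used a CQ1 microscope at 37°C and 5% CO2. CellPathfinder machine-learning gating then sorted cells into Hoechst high-intensity objects or normal cells, normal cells into healthy, pyknosed or fragmented nuclei, and pyknosed cells into mitotic or apoptotic, with tubulin, mitochondrial-mass and membrane-permeability phenotypes given as per cents of healthy-nucleus cells.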

[1] = 12 h, 1 µM, compound concentration 1 uM, replicate 1
[2] = 12 h, 1 µM, compound concentration 1 uM, replicate 2
[3] = 12 h, 10 µM, compound concentration 10 uM, replicate 1
[4] = 12 h, 10 µM, compound concentration 10 uM, replicate 2
[5] = 24 h, 1 µM, compound concentration 1 uM, replicate 1
[6] = 24 h, 1 µM, compound concentration 1 uM, replicate 2
[7] = 24 h, 10 µM, compound concentration 10 uM, replicate 1
[8] = 24 h, 10 µM, compound concentration 10 uM, replicate 2
[9] = 48 h, 1 µM, compound concentration 1 uM, replicate 1
[10] = 48 h, 1 µM, compound concentration 1 uM, replicate 2
[11] = 48 h, 10 µM, compound concentration 10 uM, replicate 1
[12] = 48 h, 10 µM, compound concentration 10 uM, replicate 2

CCc1nn2c(C)cc(C)nc2c1Cc1ccc(-c2nnc(C3CCNCC3)o2)cc1
Population Apoptotic (%) [1]: 35% | Population Fragmented Nuclei (%) [1]: 9% | Population Healthy Nuclei (%) [1]: 80% | Population Hoechst High Intensity Objects (%) [1]: 7% | Population Membrane Permeable-Phenotype (%) [1]: 0% | Population Mitochondria Different-Phenotype (%) [1]: 54% | Population Mitotic Cells (%) [1]: 64% | Population Normal (%) [1]: 92% | Population Pyknosed Nuclei (%) [1]: 10% | Population Tubulin-Different-Phenotype (%) [1]: 37% | Total Cell Count [1]: 401 | Population Apoptotic (%) [2]: 51% | Population Fragmented Nuclei (%) [2]: 7% | Population Healthy Nuclei (%) [2]: 78% | Population Hoechst High Intensity Objects (%) [2]: 5% | Population Mitochondria Different-Phenotype (%) [2]: 62% | Population Mitotic Cells (%) [2]: 48% | Population Normal (%) [2]: 94% | Population Pyknosed Nuclei (%) [2]: 13% | Population Tubulin-Different-Phenotype (%) [2]: 19% | Total Cell Count [2]: 395 | Population Apoptotic (%) [3]: 63% | Population Fragmented Nuclei (%) [3]: 6% | Population Healthy Nuclei (%) [3]: 68% | Population Hoechst High Intensity Objects (%) [3]: 11% | Population Membrane Permeable-Phenotype (%) [3]: 0% | Population Mitochondria Different-Phenotype (%) [3]: 85% | Population Mitotic Cells (%) [3]: 36% | Population Normal (%) [3]: 88% | Population Pyknosed Nuclei (%) [3]: 25% | Population Tubulin-Different-Phenotype (%) [3]: 65% | Total Cell Count [3]: 319 | Population Apoptotic (%) [4]: 56% | Population Fragmented Nuclei (%) [4]: 4% | Population Healthy Nuclei (%) [4]: 78% | Population Hoechst High Intensity Objects (%) [4]: 12% | Population Mitochondria Different-Phenotype (%) [4]: 86% | Population Mitotic Cells (%) [4]: 43% | Population Normal (%) [4]: 87% | Population Pyknosed Nuclei (%) [4]: 17% | Population Tubulin-Different-Phenotype (%) [4]: 48% | Total Cell Count [4]: 293 | Population Apoptotic (%) [5]: 44% | Population Fragmented Nuclei (%) [5]: 10% | Population Healthy Nuclei (%) [5]: 76% | Population Hoechst High Intensity Objects (%) [5]: 4% | Population Membrane Permeable-Phenotype (%) [5]: 0% | Population Mitochondria Different-Phenotype (%) [5]: 36% | Population Mitotic Cells (%) [5]: 55% | Population Normal (%) [5]: 95% | Population Pyknosed Nuclei (%) [5]: 13% | Population Tubulin-Different-Phenotype (%) [5]: 23% | Total Cell Count [5]: 529 | Population Apoptotic (%) [6]: 34% | Population Fragmented Nuclei (%) [6]: 7% | Population Healthy Nuclei (%) [6]: 78% | Population Hoechst High Intensity Objects (%) [6]: 5% | Population Mitochondria Different-Phenotype (%) [6]: 50% | Population Mitotic Cells (%) [6]: 65% | Population Normal (%) [6]: 94% | Population Tubulin-Different-Phenotype (%) [6]: 19% | Total Cell Count [6]: 542 | Population Apoptotic (%) [7]: 69% | Population Fragmented Nuclei (%) [7]: 11% | Population Healthy Nuclei (%) [7]: 72% | Population Hoechst High Intensity Objects (%) [7]: 5% | Population Membrane Permeable-Phenotype (%) [7]: 0% | Population Mitochondria Different-Phenotype (%) [7]: 73% | Population Mitotic Cells (%) [7]: 30% | Population Normal (%) [7]: 94% | Population Pyknosed Nuclei (%) [7]: 15% | Population Tubulin-Different-Phenotype (%) [7]: 50% | Total Cell Count [7]: 448 | Population Apoptotic (%) [8]: 41% | Population Fragmented Nuclei (%) [8]: 10% | Population Healthy Nuclei (%) [8]: 77% | Population Hoechst High Intensity Objects (%) [8]: 7% | Population Mitochondria Different-Phenotype (%) [8]: 78% | Population Mitotic Cells (%) [8]: 58% | Population Normal (%) [8]: 92% | Population Pyknosed Nuclei (%) [8]: 11% | Population Tubulin-Different-Phenotype (%) [8]: 45% | Total Cell Count [8]: 389 | Population Apoptotic (%) [9]: 28% | Population Fragmented Nuclei (%) [9]: 12% | Population Healthy Nuclei (%) [9]: 79% | Population Hoechst High Intensity Objects (%) [9]: 2% | Population Membrane Permeable-Phenotype (%) [9]: 0% | Population Mitochondria Different-Phenotype (%) [9]: 25% | Population Mitotic Cells (%) [9]: 71% | Population Normal (%) [9]: 97% | Population Pyknosed Nuclei (%) [9]: 8% | Population Tubulin-Different-Phenotype (%) [9]: 15% | Total Cell Count [9]: 842 | Population Apoptotic (%) [10]: 32% | Population Fragmented Nuclei (%) [10]: 11% | Population Healthy Nuclei (%) [10]: 83% | Population Hoechst High Intensity Objects (%) [10]: 5% | Population Mitochondria Different-Phenotype (%) [10]: 24% | Population Mitotic Cells (%) [10]: 67% | Population Normal (%) [10]: 94% | Population Pyknosed Nuclei (%) [10]: 5% | Population Tubulin-Different-Phenotype (%) [10]: 10% | Total Cell Count [10]: 829 | Population Apoptotic (%) [11]: 54% | Population Fragmented Nuclei (%) [11]: 14% | Population Healthy Nuclei (%) [11]: 72% | Population Hoechst High Intensity Objects (%) [11]: 4% | Population Membrane Permeable-Phenotype (%) [11]: 0% | Population Mitochondria Different-Phenotype (%) [11]: 59% | Population Mitotic Cells (%) [11]: 45% | Population Normal (%) [11]: 95% | Population Pyknosed Nuclei (%) [11]: 13% | Population Tubulin-Different-Phenotype (%) [11]: 32% | Total Cell Count [11]: 517 | Population Apoptotic (%) [12]: 50% | Population Fragmented Nuclei (%) [12]: 12% | Population Healthy Nuclei (%) [12]: 80% | Population Hoechst High Intensity Objects (%) [12]: 3% | Population Mitochondria Different-Phenotype (%) [12]: 56% | Population Mitotic Cells (%) [12]: 50% | Population Normal (%) [12]: 96% | Population Pyknosed Nuclei (%) [12]: 6% | Population Tubulin-Different-Phenotype (%) [12]: 26% | Total Cell Count [12]: 607
